# ChEMBL document CHEMBL2331356, “Synthesis of gatifloxacin derivatives and their biological activities against Mycobacterium leprae and Mycobacterium tuberculosis” (Bioorg Med Chem, 2013)
# The source made the active and inactive calls. The rule behind the calls is not given here.
# Legend:
# [1] = system: Mycobacterium tuberculosis; assay: Antimicrobial activity against Mycobacterium tuberculosis H37Rv assessed as drug concentration causing =<1% […] bacterial growth incubated for 21 to 30 days by proportion method; type: functional
# Method in brief: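 H37Rv grown on Löwenstein-Jensen medium; 10³ and 10⁵ CFU spread on 7H11 agar with 10% OADC containing serial twofold compound dilutions. Colonies counted after 21–30 days at 37 °C. […] Compounds dissolved in DMSO or NaOH.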
# [2] = system: Mycobacterium leprae [G89C]
# Mycobacterium leprae [3] = assay: Inhibition of Mycobacterium leprae DNA gyrase GyrA/GyrB assessed as reduction of enzyme supercoiling activity using relaxed pBR322 DNA substrate incubated for 2 hrs at 30 degC by ethidium bromide based gel electrophoresis
# [4] = molecular target: DNA gyrase subunit A/DNA gyrase subunit B (Mycobacterium tuberculosis (strain ATCC 25618 / H37Rv), UniProt P9WG45+P9WG47); assay: Inhibition of Mycobacterium tuberculosis DNA gyrase GyrA/GyrB assessed as reduction of enzyme supercoiling activity using relaxed pBR322 DNA substrate incubated for 1 hr at 37 degC by ethidium bromide based gel electrophoresis
# Mycobacterium leprae [5] = assay: Inhibition of Mycobacterium leprae wild type DNA gyrase GyrA/GyrB-mediated DNA cleavable complex formation assessed as compound concentration inducing 25% DNA cleavage using relaxed pBR322 DNA substrate incubated for 1 hr at 30 degC by agarose gel electrophoresis
# [6] = system: Mycobacterium leprae [A91V]; assay: Inhibition of Mycobacterium leprae […] DNA gyrase GyrA/GyrB A91V mutant-mediated DNA cleavable complex formation assessed as compound concentration inducing 25% DNA cleavage using relaxed pBR322 DNA substrate incubated for 1 hr at 30 degC by agarose gel electrophoresis
SMILES,MIC [1] [µg/mL],CC25 [2],IC50 (Mycobacterium leprae [3]) [µg/mL],IC50 [4] [µM],CC25 (Mycobacterium leprae [5]) [µg/mL],CC25 [6]
COc1c(N2C[C@@H]3CCCN[C@@H]3C2)c(F)cc2c(=O)c(C(=O)O)cn(C3CC3)c12 [MOXIFLOXACIN],0.5,inactive,,,,
CCCCNC(=O)OCC1CN(c2c(F)cc3c(=O)c(C(=O)O)cn(C4CC4)c3c2OC)CCN1 (stereo not drawn),8,inactive,10,34.7,10,
CCOC(=O)C1CN(c2c(F)cc3c(=O)c(C(=O)O)cn(C4CC4)c3c2OC)CCN1 (stereo not drawn),> 32,inactive,17,48.5,80,
CCN1CCN(c2cc3c(cc2F)c(=O)c(C(=O)O)cn3C2CC2)CC1C(=O)O (stereo not drawn),32,inactive,35,119,>240,inactive
CCN1CCN(c2c(F)cc3c(=O)c(C(=O)O)cn(C4CC4)c3c2OC)CC1C(=O)O (stereo not drawn),32,inactive,55,201,>240,
COc1c(N2CCNC(C(=O)O)C2)c(F)cc2c(=O)c(C(=O)O)cn(C3CC3)c12 (stereo not drawn),16,inactive,20,39.5,27,
O=C(O)c1cn(C2CC2)c2cc(N3CCNCC3)c(F)cc2c1=O [CIPROFLOXACIN],0.5,inactive,2,,,
CCOC(=O)C1CN(c2cc3c(cc2F)c(=O)c(C(=O)O)cn3C2CC2)CCN1 (stereo not drawn),4,inactive,20,66.9,20,
O=C(O)c1cn(C2CC2)c2cc(N3CCNC(C(=O)O)C3)c(F)cc2c1=O (stereo not drawn),32,inactive,30,53.3,30,
CCN(CC)C(=O)OCC1CN(c2c(F)cc3c(=O)c(C(=O)O)cn(C4CC4)c3c2OC)CCN1 (stereo not drawn),32,inactive,20,102,60,
CCCCNC(=O)OCC1CN(c2cc3c(cc2F)c(=O)c(C(=O)O)cn3C2CC2)CCN1 (stereo not drawn),16,inactive,22,65.1,30,inactive
COc1c(N2CCNC(C)C2)c(F)cc2c(=O)c(C(=O)O)cn(C3CC3)c12 (stereo not drawn) [GATIFLOXACIN],0.125,inactive,3,7.99,1,
CCN(CC)C(=O)OCC1CN(c2cc3c(cc2F)c(=O)c(C(=O)O)cn3C2CC2)CCN1 (stereo not drawn),128,inactive,118,575,>240,inactive
CC1COc2c(N3CCN(C)CC3)c(F)cc3c(=O)c(C(=O)O)cn1c23 (stereo not drawn) [OFLOXACIN],1,inactive,8,16.6,10,
